DAGLB inhibitor: diacylglycerol lipase beta (human) inhibition | HEK293T DAGLB membrane lysate, EnzChek fluorogenic substrate | inhibition, % at 5.17 µM | Q8NCG7 | 340,000 tested, 0.059% active; in the data active means inhibition above about 34%;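 further: 0% = enzyme with vehicle and 100% = wells lacking enzyme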
Target sequence (Q8NCG7 whole entry, looked up): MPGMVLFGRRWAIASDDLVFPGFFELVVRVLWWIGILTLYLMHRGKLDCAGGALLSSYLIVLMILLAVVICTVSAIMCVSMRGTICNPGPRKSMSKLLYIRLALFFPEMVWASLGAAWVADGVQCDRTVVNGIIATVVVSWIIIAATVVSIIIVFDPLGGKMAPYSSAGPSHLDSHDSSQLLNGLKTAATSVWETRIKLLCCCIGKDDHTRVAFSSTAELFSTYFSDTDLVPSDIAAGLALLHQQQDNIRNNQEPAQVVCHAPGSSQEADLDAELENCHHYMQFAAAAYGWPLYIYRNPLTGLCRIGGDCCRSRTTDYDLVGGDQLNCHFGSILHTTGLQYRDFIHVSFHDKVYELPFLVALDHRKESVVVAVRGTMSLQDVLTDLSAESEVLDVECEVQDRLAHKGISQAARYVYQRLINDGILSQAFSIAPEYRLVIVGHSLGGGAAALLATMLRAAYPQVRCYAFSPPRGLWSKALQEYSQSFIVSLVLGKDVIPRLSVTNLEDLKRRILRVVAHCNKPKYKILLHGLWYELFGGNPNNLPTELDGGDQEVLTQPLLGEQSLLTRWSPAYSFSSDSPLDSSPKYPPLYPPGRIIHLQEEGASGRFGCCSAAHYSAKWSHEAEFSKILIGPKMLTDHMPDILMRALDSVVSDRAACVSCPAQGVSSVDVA
PRMT1 inh: PRMT1 (human) inhibition, primary screen; recombinant PRMT1, activity-based probe fluorescence polarization; inhibition, % at 2.79 µM; 370,000 tested, 1.3% active;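 active means inhibition above about 21% made by adding two undisclosed values, limit read from the data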
LEDGF integ inh: blocks HIV-1 LEDGF/p75-dependent DNA integration; TR-FRET IN-LEDGF/p75 DNA integration, Eu/Cy5; inhibition, % at 3.7 µM; 370,000 tested, 0.64% active; AID 743269;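 active means inhibition above the screen-wide mean plus 3 SD, cut at about 13% in these data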;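 further: signal is the Cy5 over europium emission ratio at 671 and 618 nm; 0% = plate median of compound wells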
rCAG RNA binder: molecules binding r(CAG) RNA repeats. r(CAG) RNA repeat, TO-PRO-1 dye displacement fluorescence. inhibition, % at 3 µM. 370,000 tested, 1.3% active. AID 651821;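 active means inhibition above the plate cutoff, the mean of all test compounds on that plate plus 3 SD, cut at about 35% in these data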;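 further: 0% = DMSO alone and 100% = 100 µM mitoxantrone as full dye displacement; higher means more dye released from RNA so lower well fluorescence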
HTRA1 inhibitor: blocks human HTRA1 serine peptidase | inhibition, % at 5.96 µM | recombinant HTRA1, FP-rhodamine activity-based probe, fluorescence polarization | Q92743 | 340,000 tested, 0.5% active; in the data active means inhibition above about 36%;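 further: 0% = enzyme with DMSO and 100% = wells lacking enzyme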
ABHD4 inh: ABHD4 (mouse) inhibition, primary FP screen. inhibition, % at 8.92 µM. Q8VD66. AID 720543. 370,000 tested, 0.54% active. purified mABHD4, FP-Rh probe fluorescence polarization;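 active means inhibition exceeding the mean over every tested compound plus 3 SD, cut at about 30% in these data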;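 further: 0% = plate median of compound wells and 100% = S159A mutant with DMSO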
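Test system: mABHD4 protein; Read-out basis: % inhibition; Incubation: 45 min + 60 min at 25 °C; Repeats: single replicate; Technique: fluorescence polarization with parallel and perpendicular emission, 525/598 nm; Compound: 8.92 µM, single dose; Benchmarks: full inhibition S159A mutant plus DMSO, zero as sample-well median.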
IN multimer up: activates HIV-1 integrase multimerization in LEDGF counter-screen | activation, % at 7.7 µM | TR-FRET HIV-1 integrase multimerization, biochemical | 2,000 tested, 17% active | shares compounds with LEDGF integ inh; in the data active means activation above about 8.9%
TR-FRET interf: TR-FRET optical interference, LEDGF/p75 integration counter-screen | AID 1053135 | shares compounds with LEDGF integ inh | TR-FRET optical interference counterscreen, HIV-1 IN multimerization | inhibition, % at 7.7 µM | 2,000 tested, under 10 active;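 active means inhibition above the mean over all tested compounds plus 3 SD, which no compound reached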;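 further: 0% = integrase with antibodies and DMSO and 100% = antibodies without integrase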
LEDGF integ conf: confirmation of HIV-1 LEDGF/p75-dependent integration inhibitors. TR-FRET LEDGF/p75-dependent HIV-1 integration, biochemical. shares compounds with LEDGF integ inh. 2,000 tested, 36% active. inhibition, % at 3.7 µM; in the data active means inhibition above about 14%
* = called active by the depositor; x = no result given. The list is not random: actives were taken first. Their share in the collection is about 3.2%.

SMILES	DAGLB inhibitor	PRMT1 inh	LEDGF integ inh	rCAG RNA binder	HTRA1 inhibitor	ABHD4 inh	IN multimer up	TR-FRET interf	LEDGF integ conf
Cc1ccc(S(=O)(=O)NCCC(=O)Nc2ccc(Cl)cc2C(=O)c2ccccc2)cc1	-2	1	28*	1	-20	-6	1	-6	-2
COc1cc2c(cc1OC)-c1c3c(cc4c1[C@@H](C2)N(C)CC4)OCO3	-1	-2	16*	1	10	10	5	-17	8
COc1ccc(N2C(=O)NC(=O)/C(=C/c3ccc(N4CCOCC4)cc3)C2=O)cc1	x	-1	2	5	x	0	x	x	x
Cn1cccc1/C=C1\C(=O)NC(=O)N(CCC2=CCCCC2)C1=O	8	0	0	10	-3	5	x	x	x
CCCCn1nnnc1C(CCc1ccccc1)N1CCC(n2c(=O)[nH]c3ccccc32)CC1 (stereo unspecified)	x	4	20*	4	x	4	0	0	-3
CC12CCC(=O)CC1CCC1C2C(=O)CC2(C)C1CCC2(C)O (stereo unspecified)	-1	-1	-3	0	1	5	x	x	x
Clc1ccc(OCC#CCN2CCOCC2)cc1	0	-2	24*	-4	2	9	0	0	3
CN(C)C=C1C(=O)N(C2CCCCC2)C(=O)N(C2CCCCC2)C1=O	-1	1	-3	-1	5	7	x	x	x
COC(=O)C(O)(c1c[nH]c2ccccc12)C(F)(F)F (stereo unspecified)	2	-1	-2	2	0	4	x	x	x
CC1=C(N2CC2)C(=O)C(CO)=C(N2CC2)C1=O	-5	2	8	3	3	0	x	x	x
COC(=O)C1=C(c2ccc(-c3ccccc3)c(F)c2)C[C@@H]2CC[C@H]1N2C(=O)NCCOc1ccc(OC)cc1	-3	0	15*	5	-41	4	-2	8	-6
COc1cc2c(cc1OC)-c1c(OC)c(OC)cc3c1C(C2)N(C)CC3 (stereo unspecified)	-1	0	20*	-3	4	16	2	-8	11
CN1C(=O)NC(=O)[C@]2(Cc3ccccc3N3CCN(c4ccccc4)CC32)C1=O (stereo partly specified)	3	8	40*	20	9	-5	0	-1	4
O=c1c([N+](=O)[O-])cn(O)cc1[N+](=O)[O-]	1	-1	2	2	6	4	x	x	x
COC(=O)C(O)(c1c(C)[nH]n(-c2ccccc2)c1=O)C(F)(F)F (stereo unspecified)	5	5	26*	3	11	7	1	-4	12
CCCCn1c(O)c(/C=C2/C=CC=N2)c(=O)[nH]c1=O	-2	2	1	3	1	-20	x	x	x

Compound activity deposited in PubChem by The Scripps Research Institute Molecular Screening Center.
